# Laboratory results taken from article PMC3417325 (FEBS letters, 2010).
# Ends that are not written are not given here.
# B1: HD-5: human α-defensin stored in granules of Paneth cells (peptide, UniProt Q01523 20-94, looked up)
# Defensin alpha 5: ESLQERADEATTQKQSGEDNQDLAISFAGNGLSALRTSGSQARATCYCRTGRCATRESLSGVCEISGRLYRLCCR
# modifications: Defensin-5
# How the values were obtained:
# [1] = test system: S. aureus; conditions: cited from earlier work
# [2] = test system: Staphylococcus aureus ATCC 29213; type: cell-based; conditions: peptide 256 and 128 µg/ml, 15 min exposure, growth monitored 12 h
# [3] = ANTS/DPX leakage assay from LUVs
# Method in brief: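 LUVs (250 nm, 600 µM final lipid) were loaded with 12.5 mM ANTS and 45 mM DPX by freeze-thaw and 0.4-µm extrusion, then gel-filtered. Buffer was high-salt (5 mM HEPES, 100 mM NaCl, pH 7.4) or low-salt (10 mM NaCl). Twofold defensin dilutions were added, with a water blank and 0.25% Triton X-100 for 100%. Ex 353/Em 515 nm; % leakage = (Ft−F0)/(F100−F0)×100.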
# [4] = SPR, HNP1 peptides on soluble Lipid II immobilized on the chip surface; type: binding; conditions: peptide at 0.1, 1 or 10 µM, supplemental Figure 1
# Method in brief: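 The ligand was short-chain, water-soluble farnesyl (three-isoprene) Lipid II, made with M. flavus vesicles, C18 HPLC-purified and confirmed by mass spectrometry. Signals were corrected by subtracting a control flow-cell.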
molecule,measurement,setting,value
"HNP4: fourth α-defensin discovered in neutrophils (VCSCRLVFCRRTELRVGNCLIGGVSFTYCCTRV; disulfide (positions not given here); ends not checked; UniProt P12838 64-96, looked up)",Activity against Gram-positive bacteria / bactericidal activity,[1],ineffective against Gram-positive bacteria
Human Neutrophil Peptide 1 [HNP1],Bacterial growth after exposure to HNP1,[2],bacterial growth did not measurably recover
same,Leakage from LUVs with increasing content of POPG,"[3]; POPC:POPG = 1:0, 3:2, 2:3, 0:1, HNP1 0.19 to 100 µg/ml, 1 h, triplicate",increasingly pronounced
same,Membrane activity (leakage from POPG LUVs),"[3]; POPG LUVs, panel of six α-defensins, high and low salt, over 24 h (Figure 1)",reduced
same,Activity against Gram-positive bacteria / bactericidal activity,[1],potently bactericidal
same,Binding of peptide to immobilized soluble Lipid II,[4],bound Lipid II dose-dependently
B1,Activity against Gram-positive bacteria / bactericidal activity,[1],potently bactericidal
